Assay results reported in ChEMBL document CHEMBL1250459, “Photoaffinity labeling of Ras converting enzyme 1 (Rce1p) using a benzophenone-containing peptide substrate” (Bioorg Med Chem, 2010).
“And” between values parts separate entries of the source, which are not always exact repeats. Identical values can stand only once. Where a SMILES comes first, the peptide text is derived from it. [ ]: non-standard residue; d: D form. The star is where a group is joined. X1 = O=[N+]([O-])c1cc([N+](=O)[O-])cc(*)c1; Farnesyl = CC(C)=CCC/C(C)=C/CC/C(C)=C/C*; 2Abz = Nc1ccccc1C(=O)O

T1: CAAX prenyl protease 2 (Saccharomyces cerevisiae S288c) (UniProt Q03530)
T1 sequence (whole entry): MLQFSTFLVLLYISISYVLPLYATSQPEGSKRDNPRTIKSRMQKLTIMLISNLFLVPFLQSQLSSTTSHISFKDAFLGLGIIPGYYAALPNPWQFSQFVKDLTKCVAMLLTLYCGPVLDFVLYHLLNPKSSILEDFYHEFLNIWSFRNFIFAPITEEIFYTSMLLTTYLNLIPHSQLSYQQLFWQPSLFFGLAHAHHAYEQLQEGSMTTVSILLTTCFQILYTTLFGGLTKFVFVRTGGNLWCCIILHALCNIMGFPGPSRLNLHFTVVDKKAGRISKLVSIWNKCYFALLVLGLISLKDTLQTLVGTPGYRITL


Assays:
Type in all cases: cell membranes
[1] = target: T1, CAAX prenyl protease 2 (Saccharomyces cerevisiae S288c); assay: (§1) Binding affinity to Rce1p in yeast membranes assessed as reduction in binding affinity at 0.75 uM after 30 mins by Western blotting in presence of 100 uM of (3S,6S,9S,12S,15S,18R,21S,24S,27S)-3,9,15-tris(4-aminobutyl)-24-sec-butyl-21-(4-(3,5-dinitrophenylamino)butyl)-12-((S)-1-hydroxyethyl)-6-(hydroxymethyl)-22-imino-27-(2-(methylthio)ethyl)-1,4,7,10,13,16,19,25-octaoxo-1-phenyl-18-(((2E,6E)-3,7,11-trimethyldodeca-2,6,10-trienylthio)methyl)-2,5,8,11,14,17,20,23,26-nonaazaoctacosan-28-oic acid; parameters: scale not given: the % may be the effect or the level left
Outline: (§2)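 Competition photolabelling: Rce1p-containing yeast membranes (0.25 μg/μL) with biotinylated benzophenone probe (0.75 μM) in 100 mM Hepes, 5 mM MgCl2, pH 7.5. Farnesylated competitor peptide added at 50 or 100 μM. UV photolysis 30 min at 4 °C, then streptavidin pull-down and anti-HA Western blot. Band intensities quantified by densitometry relative to the no-competitor reaction.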

[2] = target: T1, CAAX prenyl protease 2 (Saccharomyces cerevisiae S288c); assay: as §1, with “50” for “100”; parameters: scale not given: the % may be the effect or the level left; outline: as §2
[3] = substrate: CC[C@H](C)[C@H](NC(=O)[C@H](CCCCNc1cc([N+](=O)[O-])cc([N+](=O)[O-])c1)NC(=O)[C@H](CSC/C=C(\C)COCc1cccc(C(=O)c2ccccc2)c1)NC(=O)[C@H](CCCCN)NC(=O)[C@@H](NC(=O)[C@H](CCCCN)NC(=O)[C@H](CO)NC(=O)[C@H](CCCCN)NC(=O)c1ccccc1N)[C@@H](C)O)C(=O)N[C@@H](CCSC)C(=O)O; assay: Activity of Rce1p in yeast membranes assessed as enzyme-mediated Ca1a2X proteolysis per mg of protein measured every 30 to 60 seconds for 1 hr by spectrofluorimetric assay; settings: Saccharomyces cerevisiae
[4] = substrate: CC[C@H](C)[C@H](NC(=O)[C@H](CCCCNc1cc([N+](=O)[O-])cc([N+](=O)[O-])c1)NC(=O)[C@H](CSC/C=C(\C)CC/C=C(\C)CCC=C(C)C)NC(=O)[C@H](CCCCN)NC(=O)[C@@H](NC(=O)[C@H](CCCCN)NC(=O)[C@H](CO)NC(=O)[C@H](CCCCN)NC(=O)c1ccccc1N)[C@@H](C)O)C(=O)N[C@@H](CCSC)C(=O)O; assay: (§3) Activity of Rce1p in yeast membranes assessed as enzyme-mediated Ca1a2X proteolysis measured every 30 to 60 seconds for 1 hr by spectrofluorimetric assay; settings: Saccharomyces cerevisiae
[5] = substrate: CC[C@H](C)[C@H](NC(=O)[C@H](CCCCNc1cc([N+](=O)[O-])cc([N+](=O)[O-])c1)NC(=O)[C@H](CSC/C=C(\C)COCc1cccc(C(=O)c2ccccc2)c1)NC(=O)[C@H](CCCCN)NC(=O)[C@@H](NC(=O)[C@H](CCCCN)NC(=O)[C@H](CO)NC(=O)[C@H](CCCCN)NC(=O)c1ccccc1N)[C@@H](C)O)C(=O)N[C@@H](CCSC)C(=O)O; assay: as §3; settings: Saccharomyces cerevisiae

Row | Activity [1] | Activity [2] | Molecule | Vmax [3] | Km [4] | Km [5]
1 | 31% | 60% | CC[C@H](C)[C@H](NC(=O)[C@H](CCCCNc1cc([N+](=O)[O-])cc([N+](=O)[O-])c1)NC(=O)[C@H](CSC/C=C(\C)CC/C=C(\C)CCC=C(C)C)NC(=O)[C@H](CCCCN)NC(=O)[C@@H](NC(=O)[C@H](CCCCN)NC(=O)[C@H](CO)NC(=O)[C@H](CCCCN)NC(=O)c1ccccc1N)[C@@H](C)O)C(=O)N[C@@H](CCSC)C(=O)O (H-[2Abz]KSKTKC(Farnesyl)K(X1)IM-OH) | – | – | –
2 | – | – | CAAX prenyl protease 2 (Saccharomyces cerevisiae S288c), Q03530 (protein) MLQFSTFLVLLYISISYVLPLYATSQPEGSKRDNPRTIKSRMQKLTIMLISNLFLVPFLQSQLSSTTSHISFKDAFLGLGIIPGYYAALPNPWQFSQFVKDLTKCVAMLLTLYCGPVLDFVLYHLLNPKSSILEDFYHEFLNIWSFRNFIFAPITEEIFYTSMLLTTYLNLIPHSQLSYQQLFWQPSLFFGLAHAHHAYEQLQEGSMTTVSILLTTCFQILYTTLFGGLTKFVFVRTGGNLWCCIILHALCNIMGFPGPSRLNLHFTVVDKKAGRISKLVSIWNKCYFALLVLGLISLKDTLQTLVGTPGYRITL | 0.093 nmol/min/mg | 6.4 µM and 4 µM | 1.9 µM
